Data from ChEMBL document CHEMBL3860041, “Synthesis, biological evaluation and molecular modeling study of some new methoxylated 2-benzylthio-quinazoline-4(3H)-ones as nonclassical antifolates” (Bioorg Med Chem Lett, 2016).

Legend:
[1] = Growth inhibition of human HT-29 cells at 10 uM after 48 hrs by SRB assay relative to control; format: functional; conditions: HT-29, 48 h, read-out: GI
Procedure, shortened: (§1)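 NCI 60-cell-line panel, nine tumor subpanels; compounds tested at a single dose of 10 μM in the primary screen.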

[2] = Growth inhibition of human KM12 cells at 10 uM after 48 hrs by SRB assay relative to control; format: functional; conditions: KM12, 48 h, read-out: GI; procedure, shortened: as §1
[3] = Growth inhibition of human PC3 cells at 10 uM after 48 hrs by SRB assay relative to control; format: functional; conditions: PC-3, 48 h, read-out: GI; procedure, shortened: as §1
[4] = Growth inhibition of human Caki1 cells at 10 uM after 48 hrs by SRB assay relative to control; format: functional; conditions: CAKI-1, 48 h, read-out: GI; procedure, shortened: as §1
Cancer cell lines [5] = assay: Potency index, ratio of 5-fluorouracil GI50 to compound GI50 for human breast cancer cells; format: functional
Procedure, shortened: (§2)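 GI50 for each cell line came from NCI panel testing over a 5-log dose range, with 5-fluorouracil tested alongside as the reference drug. The index relates the 5-fluorouracil GI50 to the compound GI50 within each tumour subpanel.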

[6] = Growth inhibition of human breast cancer cells after 48 hrs by SRB assay; format: functional; conditions: Cancer cell lines
Procedure, shortened: (§3)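 Follow-up NCI panel testing over a 5-log dose range for each cell line. GI50, TGI and LC50 were monitored, with 5-fluorouracil run as the positive control. Values are grouped by tumour subpanel.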

[7] = Growth inhibition of human HOP92 cells at 10 uM after 48 hrs by SRB assay relative to control; format: functional; conditions: HOP-92, 48 h, read-out: GI; procedure, shortened: as §1
Cancer cell lines [8] = assay: Potency index, ratio of 5-fluorouracil GI50 to compound GI50 for human colon cancer cells; format: functional; procedure, shortened: as §2
[9] = Growth inhibition of human NCI-H522 cells at 10 uM after 48 hrs by SRB assay relative to control; format: functional; conditions: NCI-H522, 48 h, read-out: GI; procedure, shortened: as §1
[10] = Growth inhibition of human RPMI8226 cells at 10 uM after 48 hrs by SRB assay relative to control; format: functional; conditions: RPMI-8226, 48 h, read-out: GI; procedure, shortened: as §1
Cancer cell lines [11] = assay: Potency index, ratio of 5-fluorouracil GI50 to compound GI50 for human non-small cell lung cancer cells; format: functional; procedure, shortened: as §2
[12] = Growth inhibition of human HCT15 cells at 10 uM after 48 hrs by SRB assay relative to control; format: functional; conditions: HCT-15, 48 h, read-out: GI; procedure, shortened: as §1
[13] = Growth inhibition of human HCC2998 cells at 10 uM after 48 hrs by SRB assay relative to control; format: functional; conditions: HCC 2998, 48 h, read-out: GI; procedure, shortened: as §1
[14] = Growth inhibition of human renal cancer cells after 48 hrs by SRB assay; format: functional; conditions: Cancer cell lines; procedure, shortened: as §3
[15] = Growth inhibition of human melanoma cells after 48 hrs by SRB assay; format: functional; conditions: Melanoma cell; procedure, shortened: as §3
[16] = Growth inhibition of human prostate cancer cells after 48 hrs by SRB assay; format: functional; conditions: Cancer cell lines; procedure, shortened: as §3
Cancer cell lines [17] = assay: Potency index, ratio of 5-fluorouracil GI50 to compound GI50 for human prostate cancer cells; format: functional; procedure, shortened: as §2
[18] = Growth inhibition of human NCI-322M cells at 10 uM after 48 hrs by SRB assay relative to control; format: functional; conditions: read-out: GI; procedure, shortened: as §1
[19] = Growth inhibition of human SF539 cells at 10 uM after 48 hrs by SRB assay relative to control; format: functional; conditions: SF-539, 48 h, read-out: GI; procedure, shortened: as §1
[20] = Growth inhibition of human SW620 cells at 10 uM after 48 hrs by SRB assay relative to control; format: functional; conditions: SW-620, 48 h, read-out: GI
Procedure, shortened: (§4)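 Primary screen across the full NCI 60 human tumour cell line panel, which covers nine tumour subpanels. A single dose of 10 μM was applied to each line, and growth was recorded for each cell line.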

[21] = Growth inhibition of human U251 cells at 10 uM after 48 hrs by SRB assay relative to control; format: functional; conditions: U-251, 48 h, read-out: GI; procedure, shortened: as §4
Dihydrofolate reductase = target: T1, Dihydrofolate reductase (Bos taurus, UniProt P00376); assay: Inhibition of bovine liver DHFR preincubated for 2 mins followed by addition of FH2 as substrate and NADPH
T1 sequence (P00376 whole entry): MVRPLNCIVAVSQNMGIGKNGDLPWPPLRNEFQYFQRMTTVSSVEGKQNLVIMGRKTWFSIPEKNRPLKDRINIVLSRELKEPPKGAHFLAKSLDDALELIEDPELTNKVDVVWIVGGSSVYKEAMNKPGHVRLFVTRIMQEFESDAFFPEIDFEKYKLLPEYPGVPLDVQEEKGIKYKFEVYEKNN

[22] = Growth inhibition of human SF295 cells at 10 uM after 48 hrs by SRB assay relative to control; format: functional; conditions: SF-295, 48 h, read-out: GI; procedure, shortened: as §1
Melanoma cell = assay: Potency index, ratio of 5-fluorouracil GI50 to compound GI50 for human melanoma cells; format: functional; procedure, shortened: as §2
[23] = Growth inhibition of human SK-MEL-28 cells at 10 uM after 48 hrs by SRB assay relative to control; format: functional; conditions: SK-MEL-28, 48 h, read-out: GI; procedure, shortened: as §4
Cancer cell lines [24] = assay: Potency index, ratio of 5-fluorouracil GI50 to compound GI50 for human renal cancer cells; format: functional; procedure, shortened: as §2
Cancer cell lines [25] = assay: Potency index, ratio of 5-fluorouracil GI50 to compound GI50 for human ovarian cancer cells; format: functional; procedure, shortened: as §2
[26] = Growth inhibition of human OVCAR3 cells at 10 uM after 48 hrs by SRB assay relative to control; format: functional; conditions: OVCAR-3, 48 h, read-out: GI; procedure, shortened: as §1
[27] = Growth inhibition of human M14 cells at 10 uM after 48 hrs by SRB assay relative to control; format: functional; conditions: M14, 48 h, read-out: GI; procedure, shortened: as §1
[28] = Growth inhibition of human MDA-MB-231 cells at 10 uM after 48 hrs by SRB assay relative to control; format: functional; conditions: MDA-MB-231, 48 h, read-out: GI; procedure, shortened: as §1
[29] = Growth inhibition of human leukemia cells after 48 hrs by SRB assay; format: functional; conditions: Leukemia cell; procedure, shortened: as §3
[30] = Growth inhibition of human NCI-H460 cells at 10 uM after 48 hrs by SRB assay relative to control; format: functional; conditions: NCI-H460, 48 h, read-out: GI; procedure, shortened: as §1
[31] = Growth inhibition of human IGROV1 cells at 10 uM after 48 hrs by SRB assay relative to control; format: functional; conditions: IGROV-1, 48 h, read-out: GI; procedure, shortened: as §1
[32] = Growth inhibition of human MCF7 cells at 10 uM after 48 hrs by SRB assay relative to control; format: functional; conditions: MCF7, 48 h, read-out: GI; procedure, shortened: as §1
[33] = Growth inhibition of human UACC62 cells at 10 uM after 48 hrs by SRB assay relative to control; format: functional; conditions: UACC-62, 48 h, read-out: GI; procedure, shortened: as §4
[34] = Growth inhibition of human OVCAR8 cells at 10 uM after 48 hrs by SRB assay relative to control; format: functional; conditions: OVCAR-8, 48 h, read-out: GI; procedure, shortened: as §1

`COc1ccc(-n2c(SCc3cc(OC)c(OC)c(OC)c3)nc3ccc(C)cc3c2=O)cc1` showed an inhibition of growth at 10 µM [1] of 78.1%, an inhibition of growth at 10 µM [2] of 64.7% and an inhibition of growth at 10 µM [3] of 25%. For the same compound, the inhibition of growth at 10 µM [4] was 45.8%, the RatioGI50 (Cancer cell lines [5]) was 2 - 10 and the GI50 [6] was 5.3 µM. The LC50 [6] was > 100 µM, the TGI [6] was 91.4 µM and the inhibition of growth at 10 µM [7] was < 10%. For the same compound, the RatioGI50 (Cancer cell lines [8]) was 2 - 10, the inhibition of growth at 10 µM [9] was 60.7% and the inhibition of growth at 10 µM [10] was < 10%. For the same compound, the RatioGI50 (Cancer cell lines [11]) was 2 - 10, the inhibition of growth at 10 µM [12] was 66.4% and the inhibition of growth at 10 µM [13] was 24.3%. For the same compound, the GI50 [14] was 39.7 µM, the LC50 [14] was > 100 µM and the TGI [14] was 88.1 µM. For the same compound, the GI50 [15] was 19.7 µM, the LC50 [15] was > 100 µM and the TGI [15] was 89.4 µM. For the same compound, the GI50 [16] was 52.8 µM, the LC50 (concentration killing 50% of cells) [16] was > 100 µM and the TGI [16] was > 100 µM. For the same compound, the RatioGI50 (Cancer cell lines [17]) was 2 - 10, the inhibition of growth at 10 µM [18] was 19.7% and the inhibition of growth at 10 µM [19] was 22.3%. It also gave an inhibition of growth at 10 µM [20] of 50.7%, an inhibition of growth at 10 µM [21] of 30.9% and an IC50 (Dihydrofolate reductase) of 10 µM. For the same compound, the inhibition of growth at 10 µM [22] was 48.6%, the RatioGI50 (Melanoma cell) was 2 - 10 and the inhibition of growth at 10 µM [23] was 26%. The RatioGI50 (Cancer cell lines [24]) was 2 - 10, the RatioGI50 (Cancer cell lines [25]) was 2 - 10 and the inhibition of growth at 10 µM [26] was 40.1%. The inhibition of growth at 10 µM [27] was 46.2%, the inhibition of growth at 10 µM [28] was 40.3% and the GI50 [29] was 3.4 µM. The TGI [29] was 90.2 µM, the CC50 ([29]; read-out: LC50 (the source's name)) was > 100 µM and the inhibition of growth at 10 µM [30] was 26.2%. It also gave an inhibition of growth at 10 µM [31] of 38%, an inhibition of growth at 10 µM [32] of 75.2% and an inhibition of growth at 10 µM [33] of 43.3%. The inhibition of growth at 10 µM [34] was 15.8%.
